Assay outcomes: PubChem BioAssay, several laboratories
CHOP inh: blocks CHOP induction under ER stress; CHO-K1 CHOP-promoter luciferase, tunicamycin-induced, 15-18 h; inhibition, % at 10 µM; 220,000 tested, 3.8% active; AID 2732;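 active means compounds that reduced the stress-induced luciferase reporter signal by more than about 70% of percent inhibition, limit read from the data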;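 further: 0% = tunicamycin plus vehicle and 100% = wells without tunicamycin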
CHOP UPR activ: activators of apoptotic arm of unfolded protein response (CHOP). AID 449763. activation, % at 10 µM. CHO-CHOP luciferase reporter, UPR activation, luminescence; percent of tunicamycin response over DMSO baseline. 330,000 tested, 0.34% active;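 active means at 10 µM dose, activation of 40% or more, normalized to positive control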;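 further: 100% = tunicamycin at 10 µg/mL and 0% = DMSO alone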
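Material: CHO-CHOP cells, stable luciferase reporter of PERK-eIF2a-CHOP signalling; quantity: 500 reporter cells seeded per well; buffer or medium: F12 medium containing 10% fetal bovine serum; compound: one dose, 10 µM in 0.5% DMSO; incubation: 6 h compound treatment, 37 °C; measured by: Steady-Glo luciferase luminescence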
XBP1 UPR activ: activators of adaptive arm of unfolded protein response (XBP1); CHO-XBP1 luciferase reporter, IRE1-XBP1 UPR activation, luminescence; percent of tunicamycin response, DMSO as zero; activation, % at 20 µM; 330,000 tested, 0.33% active;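 active means versus positive control, 20 µM dose yields 30% or more activation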;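 further: 100% = tunicamycin at 10 µg/mL and 0% = DMSO only wells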
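Material: CHO-XBP1 cells stably carrying IRE1-XBP1-driven luciferase reporter / Amount: 1000 cells per well / Compound: 20 µM, 1% DMSO / Times: 6 h treatment, 37 °C / Detection: luciferase luminescence / Measure: % activation of reporter signal versus tunicamycin and DMSO controls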
FXN GAA850 act: frataxin GAA850 promoter activation. 360,000 tested, 0.56% active. activation, % at 6 µM. AID 540364. HEK293 lucGAA850 FXN promoter luciferase reporter, 24 h; percent of 10 µM SAHA response;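 active means activation above the average of all compounds screened plus 3 SD, cutoff fixed separately per campaign, cut at about 7.5% in these data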;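 further: 0% = DMSO wells and 100% = 10 µM SAHA wells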
XBP1 UPR conf: adaptive UPR (XBP1) activation, confirmed | 1,000 tested, 63% active | activation, % at 20 µM | CHO-XBP1 IRE1-XBP1 luciferase reporter, luminescence | shares compounds with XBP1 UPR activ;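 active means reporter signal at least 30% of the positive control's activation in two or more of four replicate wells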;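 further: plate controls were DMSO negative control for no effect and tunicamycin 10 µg/mL positive control for full effect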
* marks the source's active call; other numbers are inactive results; · = not tested or not shown. Many of the other results were omitted from the sample, so hits are more common in it than they were.

SMILES	CHOP inh	CHOP UPR activ	XBP1 UPR activ	FXN GAA850 act	XBP1 UPR conf
O=Cc1cc2ccccc2nc1SCc1ccc(Cl)cc1	56	10	43*	5	43*
CCc1nc2c(OCCOC)cccn2c1N(C)C(=O)c1ccco1	·	·	·	-1	·
Cc1ccc(NC(=O)c2cc(S(=O)(=O)N(C)C)ccc2N2CCCC2)cc1S(=O)(=O)N(C)C	·	11	53*	1	67*
CC1CCN(Cc2c(C(=O)N/N=C/c3ccc(C(C)C)cc3)nnn2-c2nonc2N)CC1	·	3	36*	2	74*
COc1ccc(/C=N/N=C2/NC(=O)C(CC(=O)O)S2)cc1OCc1ccccc1Cl (configuration not stated)	-11	-2	3	1	·
Cc1cc(-n2c(SCC(=O)Nc3ccc(F)c(F)c3)nc3n[nH]c(C)c3c2=N)ccc1Cl	·	10	34*	-4	60*
Cc1ccc2c(c1)C(=O)C(=O)N2Cc1ccc(C(F)(F)F)cc1	·	2	51*	-1	46*
Cc1ccc(Nc2nc3ccc(Cl)cc3n3cnnc23)cc1F	·	2	32*	3	48*
CCCNC(=O)C1(C)CCN(C(=O)Cc2ccc3ccccc3c2)C1 (configuration not stated)	·	·	·	0	·
CN(CC(=O)Nc1ccccc1Cl)C(=O)COC(=O)c1ccc(S(=O)(=O)C(F)F)cc1	·	-1	-1	-2	·
COc1ccc(S(=O)(=O)NC(=O)C2(C)CCN2C(=O)C2(c3ccc(Cl)cc3)CCC2)cc1 (configuration not stated)	·	·	·	3	·
CN(C)C(=O)CSc1nnc(Cc2ccccc2)n1Cc1ccco1	20	0	-1	3	·
COc1ccc(-c2nn(-c3ccccc3)cc2/C=C/C(=O)OCC(=O)Nc2cccc(C#N)c2)cc1	3	15	66*	2	97*
CC12CCC(/C(=C/NNc3ccc([N+](=O)[O-])cc3[N+](=O)[O-])C1=O)C2(C)C (configuration not stated)	·	·	·	0	·
Cc1nc2c(N=Nc3ccccc3F)c(N)nn2c(N)c1C#N	2	15	44*	2	21
CC1S/C(=N/N=C2CCCCC2)NC1=O (configuration not stated)	-48	-1	1	2	·
O=C(/C=C/c1ccc(NC(=O)c2ccccc2-c2ccccc2C(=O)O)cc1)c1ccccc1	·	2	-1	1	·
Cc1ccc(F)c(CNC(=O)C2(C)CCCN2C(=O)C(C)C)c1F (configuration not stated)	·	·	·	0	·
Cc1cc(C)nc(N/N=C/c2ccccc2OCc2ccc([N+](=O)[O-])cc2)n1	-4	6	2	4	·
c1ccc(C2NCCn3cccc32)cc1 (configuration not stated)	14	3	49*	-1	0
O=C(NCC1CCCCC1)c1ccc2sc([C@H]3C[C@H](O)[C@@H](CO)O3)nc2c1	·	·	·	0	·
Cc1cc(NC(=O)/C(C#N)=C/c2ccc(-c3ccc(SC(F)F)cc3)o2)n(-c2ccccc2)n1	56	36	37*	1	34*
Cn1nc(C(F)(F)F)c(/C=N/OC(=O)c2ccccc2)c1SCc1ccc(Cl)cc1	57	12	48*	2	90*
Cn1cnc([N+](=O)[O-])c1NC(C)(C)C	27	0	-4	1	·
COc1ccccc1C1C([N+](=O)[O-])=CC([N+](=O)[O-])=CN1C (configuration not stated)	43	25	51*	2	0
C#CCOCCOCCOCCNc1nc(N2CCN(C(=O)CCCCCCCCCCNC(=O)[C@H](CCCCN)n3cc(C[C@@H](C)CC)nn3)CC2)nc(N2CCN(C(=O)CCCCCCCCCCNC(=O)[C@@H]([C@H](C)O)n3cc(C)nn3)CC2)n1	·	29	40*	1	1
O=C(c1ccc(Br)cc1)c1cc([N+](=O)[O-])ccc1N1CCCCC1	-15	1	32*	1	18
